Source: paper PMC11533547 (Poultry Science, 2024)
No end group written: not given here.

Experiments:
chicken PD-1 protein = molecular target: T1, chicken PD-1 protein (Gallus gallus, UniProt A0A1L1RYS1); assay: MST affinity of peptides for chicken PD-1 protein; assay type: binding
T1 sequence (A0A1L1RYS1 1-304): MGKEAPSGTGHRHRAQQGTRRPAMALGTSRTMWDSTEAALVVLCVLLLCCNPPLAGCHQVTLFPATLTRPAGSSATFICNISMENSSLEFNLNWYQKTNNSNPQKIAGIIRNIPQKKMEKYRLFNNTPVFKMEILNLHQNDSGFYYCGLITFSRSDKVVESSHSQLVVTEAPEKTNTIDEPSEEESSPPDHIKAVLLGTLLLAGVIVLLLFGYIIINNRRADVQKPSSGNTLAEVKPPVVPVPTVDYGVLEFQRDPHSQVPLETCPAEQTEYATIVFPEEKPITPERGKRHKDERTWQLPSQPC
Method in brief: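 Chicken PD-1 protein labelled with a BLUE-NHS amine-reactive dye, then mixed in equal volumes with each peptide from a 2-fold dilution series in PBS (pH 7.4), 1800 to 0.054 nM. Incubated about 5 min, loaded into standard capillaries and read at once by microscale thermophoresis. Chicken PD-L1 protein (100 nM) as positive control. KD reported as the mean of 3 independent experiments.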

DT40 cells = assay: MTT cell viability assay; assay type: cell-based, chicken; conditions: 10 to 500 nM peptide, 24 h, OD450

## DAGLYHCLIEYGGADYKTINLK [gDK2-3]
Chicken PD-1 protein
  Kd: 9.73 nM
DT40 cells
  cell viability (cytotoxicity): no significant effect on cell viability
